Measurements from ChEMBL document CHEMBL5230177, “Inactivation of myostatin by photooxygenation using functionalized d-peptides” (RSC Med Chem, 2023).
Active and inactive are the calls of the source. No cut-off for these calls is given here.

Assays:
[1] = target: Growth/differentiation factor 8 (Homo sapiens) (UniProt O14793); assay: Photo-oxygenation of human recombinant Myostatin expressed in Escherichia coli cells assessed as oxygen adduct formation in myostatin peak fragment 79-90 at 3 uM measured after photoirradiation for 30 mins using LED by MALDI-TOF-MS analysis
Method in brief: (§1)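 Myostatin stock (8 μM in 1 mM HCl) diluted to 1 μM in 10 mM phosphate, pH 7.4. Functionalized peptide (final 3 μM) or methylene blue (final 1 μM) added. Irradiated 30 min with 730 nm LED (14 mW) at room temperature. Then 50 mM DTT reduction (37 °C, 0.5 h), Lys-C digestion (1/20 w/w, 37 °C, 2.5 h), ZipTip desalting, MALDI-TOF MS of fragments.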

[2] = target: Growth/differentiation factor 8 (Homo sapiens) (UniProt O14793); assay: Photo-oxygenation of human recombinant Myostatin expressed in Escherichia coli cells assessed as oxygen adduct formation in myostatin peak fragment 55-78 at 3 uM measured after photoirradiation for 30 mins using LED by MALDI-TOF-MS analysis; method in brief: as §1
[3] = target: Growth/differentiation factor 8 (Homo sapiens) (UniProt O14793); assay: Photo-oxygenation of human recombinant Myostatin expressed in Escherichia coli cells assessed as oxygen adduct formation in myostatin peak fragment 40-54 at 3 uM measured after photoirradiation for 30 mins using LED by MALDI-TOF-MS analysis; method in brief: as §1
[4] = target: Amyloid-beta precursor protein (Homo sapiens) (UniProt P05067); assay: Photo-oxygenation of human Amyloid beta (1 to 42) assessed as oxygen adduct formation at 3 uM measured after photoirradiation for 30 mins using LED by MALDI-TOF-MS analysis
Method in brief: (§2)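 Aβ1-42 formed in situ from isopeptide stock (250 μM in 0.1% TFA, ultracentrifuged), diluted to 20 μM in 10 mM phosphate, pH 7.4. Functionalized peptide (final 3 μM) or methylene blue (final 1 μM) added. Irradiated with 730 nm LED (14 mW, 3–5 cm) at room temperature. Reduced with 50 mM DTT (37 °C, 0.5 h), Lys-C digested (1/20 w/w, 37 °C, 2.5 h), desalted, analysed by MALDI-TOF MS.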

HEK293 [5] = assay: Phototoxicity against human HEK293 cells assessed as reduction in cell viability at 3 uM photoirradiated for 30 mins using LED followed by incubation with compound for 24 hrs by WST-1 assay; assay type: toxicity, cell-based; conditions: hek293, 24.5 h, time 1470 min
Method in brief: (§3)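 HEK293 cells grown in DMEM with 10% FBS and non-essential amino acids at 37 °C, 5% CO2, seeded 2.0×10^4 cells/well. After 48 h, medium switched to serum- and phenol red-free DMEM containing 3 μM peptide or methylene blue. Cells irradiated with LED (λmax 730 nm, 30 min), then incubated 24 h. Viability read by WST-1; Student's t-test.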

HEK293 [6] = assay: Cytotoxicity against human HEK293 cells assessed as reduction in cell viability at 3 uM incubated for 24 hrs by WST-1 assay; assay type: toxicity, cell-based; conditions: hek293, 24 h
[7] = target: Growth/differentiation factor 8 (Homo sapiens) (UniProt O14793); assay: Photo-oxygenation of human recombinant Myostatin expressed in Escherichia coli cells assessed as oxygen adduct formation at 1 uM measured after photoirradiation for 30 mins using LED by MALDI-TOF-MS analysis; method in brief: as §1
[8] = target: Amyloid-beta precursor protein (Homo sapiens) (UniProt P05067); assay: Photo-oxygenation of human Amyloid beta (1 to 42) assessed as oxygen adduct formation at 1 uM measured after photoirradiation for 30 mins using LED by MALDI-TOF-MS analysis; method in brief: as §2
[9] = Phototoxicity against human HEK293 cells assessed as cell viability at 3 uM photoirradiated for 30 mins using LED followed by incubation with compound for 24 hrs by WST-1 assay; assay type: toxicity, cell-based; conditions: time 1470 min, read-out: Activity; method in brief: as §3
[10] = target: T1, Growth/differentiation factor 8 (Homo sapiens, UniProt O14793); assay: Photo-oxygenation mediated inactivation of human recombinant Myostatin expressed in Escherichia coli cells photoirradiated for 30 mins using LED followed by incubation with luciferase reporter transfected HEK293 cells for 4 hrs by luciferase reporter gene assay
T1 sequence (O14793 whole entry): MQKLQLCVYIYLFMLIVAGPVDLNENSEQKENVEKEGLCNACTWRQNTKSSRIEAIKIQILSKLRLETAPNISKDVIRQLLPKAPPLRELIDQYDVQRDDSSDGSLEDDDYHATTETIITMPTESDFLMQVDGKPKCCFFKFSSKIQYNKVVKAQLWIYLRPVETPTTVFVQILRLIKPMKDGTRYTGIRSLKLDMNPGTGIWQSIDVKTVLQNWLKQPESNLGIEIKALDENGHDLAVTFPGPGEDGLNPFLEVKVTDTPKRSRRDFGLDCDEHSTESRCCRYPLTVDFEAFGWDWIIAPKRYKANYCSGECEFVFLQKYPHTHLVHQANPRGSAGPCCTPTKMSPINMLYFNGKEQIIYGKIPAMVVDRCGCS
Method in brief: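 Myostatin (1 μM in 10 mM phosphate, pH 7.4, with or without peptide) diluted in serum-free DMEM to 0.6 nM, irradiated at 730 nm for 30 min, then added to HEK293 cells. Cells were transfected 24 h with SBE-luc2P reporter plus TK-Renilla control, then held 8 h in serum/phenol red-free DMEM. Exposure 4 h, PBS wash, dual-luciferase read-out. Triplicate, mean ± s.d. (n = 3), Tukey's test.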

trypsin (Sus scrofa) = assay: Stability of the compound assessed as trypsin (porcine pancreas)-mediated drug degradation at 100 uM measured after 3 hrs by MALDI-TOF-MS analysis
[11] = tested on: chymotrypsin (Bos taurus); assay: Stability of the compound assessed as chymotrypsin (bovine pancreas)-mediated drug degradation by measuring residual ratio at 100 uM measured after 1 hr by HPLC analysis
[12] = tested on: chymotrypsin (Bos taurus); assay: Stability of the compound assessed as chymotrypsin (bovine pancreas)-mediated drug degradation by measuring cleavage at Tyr7-Ser8 residue at 100 uM measured for 3 hrs by MALDI-TOF-MS analysis
[13] = tested on: chymotrypsin (Bos taurus); assay: Stability of the compound assessed as chymotrypsin (bovine pancreas)-mediated drug degradation by measuring cleavage at Leu21-Arg22 residue at 100 uM measured for 3 hrs by MALDI-TOF-MS analysis
[14] = target: Growth/differentiation factor 8 (Homo sapiens) (UniProt O14793); assay: Inactivation of human recombinant Myostatin expressed in Escherichia coli cells at 300 nM incubated with luciferase reporter transfected HEK293 cells for 4 hrs by luciferase reporter gene assay

Amyloid-beta precursor protein (Homo sapiens), sequence (P05067 whole entry): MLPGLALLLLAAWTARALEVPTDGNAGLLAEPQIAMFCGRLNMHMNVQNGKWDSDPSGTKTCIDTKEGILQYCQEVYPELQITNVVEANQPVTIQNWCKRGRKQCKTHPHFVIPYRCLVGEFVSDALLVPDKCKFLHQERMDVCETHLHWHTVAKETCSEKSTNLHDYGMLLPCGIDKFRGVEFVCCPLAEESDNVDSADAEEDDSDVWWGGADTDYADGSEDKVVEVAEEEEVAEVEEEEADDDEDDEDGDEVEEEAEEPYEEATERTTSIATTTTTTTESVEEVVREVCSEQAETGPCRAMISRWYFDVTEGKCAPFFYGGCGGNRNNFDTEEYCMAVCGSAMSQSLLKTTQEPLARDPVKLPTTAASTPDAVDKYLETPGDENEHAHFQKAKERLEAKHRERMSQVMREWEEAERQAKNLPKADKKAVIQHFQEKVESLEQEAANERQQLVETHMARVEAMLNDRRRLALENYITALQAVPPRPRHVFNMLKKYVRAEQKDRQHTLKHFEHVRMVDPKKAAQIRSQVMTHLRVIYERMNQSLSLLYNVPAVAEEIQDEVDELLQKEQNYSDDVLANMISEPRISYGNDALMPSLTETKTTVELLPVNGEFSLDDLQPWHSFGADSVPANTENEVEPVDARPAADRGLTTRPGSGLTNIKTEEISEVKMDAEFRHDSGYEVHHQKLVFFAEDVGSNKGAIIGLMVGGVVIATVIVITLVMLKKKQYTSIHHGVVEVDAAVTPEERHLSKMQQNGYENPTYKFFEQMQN

Activity [1] | Activity [2] | Activity [3] | Activity [4] | SMILES | Activity (HEK293 [5]) | also measured
Active | Active | inactive | inactive | CC[C@@H](C)[C@@H](NC(=O)[C@@H](CCCNC(=N)N)NC(=O)[C@@H](CCc1ccccc1)NC(=O)[C@H](NC(=O)[C@@H](CCCCN)NC(=O)[C@H](NC(=O)[C@@H](Cc1cn(CCN2CCCc3cc(/C=C/C4=C(Br)C(/C=C/c5cc6c7c(c5)CCCN7CCC6)=[O+][B-](F)(C(F)(F)F)O4)ccc32)nn1)NC(=O)[C@H](NC(=O)[C@@H](Cc1ccc2ccccc2c1)NC(=O)[C@@H](CCCNC(=N)N)NC(=O)[C@@H](CCCCN)NC(=O)[C@H](NC(=O)[C@@H](CCCNC(=N)N)NC(=O)[C@H](N)CC(C)C)C1CCCCC1)[C@H](C)CC)C1CCCCC1)[C@H](C)CC)C(=O)N[C@H](Cc1ccc(O)cc1)C(=O)N[C@H](CCc1ccccc1)C(N)=O (stereo not given in full) | Non-Toxic | 
 |  |  |  | CN(C)c1ccc2nc3ccc(N(C)C)cc3[s+]c2c1.[Cl-] [METHYLENE BLUE ANHYDROUS] |  | Activity (HEK293 [6]): Non-Toxic
Active | Active | inactive | inactive | CC[C@@H](C)[C@@H](NC(=O)[C@@H](Cc1cn(CCN2CCCc3cc(/C=C/C4=C(Br)C(/C=C/c5cc6c7c(c5)CCCN7CCC6)=[O+][B-](F)(C(F)(F)F)O4)ccc32)nn1)NC(=O)[C@@H](CCc1ccccc1)NC(=O)[C@H](NC(=O)[C@@H](CCCCN)NC(=O)[C@H](NC(=O)[C@@H](CCCNC(=N)N)NC(=O)[C@H](NC(=O)[C@@H](Cc1ccc2ccccc2c1)NC(=O)[C@@H](CCCNC(=N)N)NC(=O)[C@@H](CCCCN)NC(=O)[C@H](NC(=O)[C@@H](CCCNC(=N)N)NC(=O)[C@H](N)CC(C)C)C1CCCCC1)[C@H](C)CC)C1CCCCC1)[C@H](C)CC)C(=O)N[C@H](Cc1ccc(O)cc1)C(=O)N[C@H](CCc1ccccc1)C(N)=O (stereo not given in full) | Non-Toxic | 
Active | Active | inactive | inactive | CC[C@@H](C)[C@@H](NC(=O)[C@@H](CCCNC(=N)N)NC(=O)[C@@H](CCc1ccccc1)NC(=O)[C@H](NC(=O)[C@@H](CCCCN)NC(=O)[C@H](NC(=O)[C@@H](CCCNC(=N)N)NC(=O)[C@H](NC(=O)[C@@H](Cc1ccc2ccccc2c1)NC(=O)[C@@H](CCCNC(=N)N)NC(=O)[C@@H](Cc1cn(CCN2CCCc3cc(/C=C/C4=C(Br)C(/C=C/c5cc6c7c(c5)CCCN7CCC6)=[O+][B-](F)(C(F)(F)F)O4)ccc32)nn1)NC(=O)[C@H](NC(=O)[C@@H](CCCNC(=N)N)NC(=O)[C@H](N)CC(C)C)C1CCCCC1)[C@H](C)CC)C1CCCCC1)[C@H](C)CC)C(=O)N[C@H](Cc1ccc(O)cc1)C(=O)N[C@H](CCc1ccccc1)C(N)=O (stereo not given in full) | Non-Toxic | 
 |  |  |  | CN(C)c1ccc2nc3ccc(=[N+](C)C)cc-3sc2c1 [METHYLENE BLUE ANHYDROUS] |  | Activity [7]: Active; Activity [8]: Active; viability at 24.5 h, 3 µM [9]: 21%
Active | Active | inactive | inactive | CC[C@@H](C)[C@@H](NC(=O)[C@@H](CCCNC(=N)N)NC(=O)[C@@H](CCc1ccccc1)NC(=O)[C@H](NC(=O)[C@@H](CCCCN)NC(=O)[C@H](NC(=O)[C@@H](CCCNC(=N)N)NC(=O)[C@H](NC(=O)[C@@H](Cc1ccc2ccccc2c1)NC(=O)[C@@H](CCCNC(=N)N)NC(=O)[C@@H](CCCCN)NC(=O)[C@H](NC(=O)[C@@H](CCCNC(=N)N)NC(=O)[C@H](N)CC(C)C)C1CCCCC1)[C@H](C)CC)C1CCCCC1)[C@H](C)CC)C(=O)N[C@H](Cc1ccc(O)cc1)C(=O)N[C@H](Cc1cn(CCN2CCCc3cc(/C=C/C4=C(Br)C(/C=C/c5cc6c7c(c5)CCCN7CCC6)=[O+][B-](F)(C(F)(F)F)O4)ccc32)nn1)C(N)=O (stereo not given in full) | Non-Toxic | 
 |  |  |  | CC[C@H](C)[C@H](NC(=O)[C@H](C)NC(=O)[C@H](CCC(=O)O)NC(=O)[C@@H](NC(=O)[C@H](CCCNC(=N)N)NC(=O)[C@H](CO)NC(=O)[C@H](Cc1ccc(O)cc1)NC(=O)[C@H](CCCNC(=N)N)NC(=O)[C@@H](NC(=O)[C@H](CC(N)=O)NC(=O)[C@H](CCC(N)=O)NC(=O)[C@H](CCCNC(=N)N)NC(=O)CC(c1ccccc1)c1ccccc1)[C@@H](C)O)[C@@H](C)CC)C(=O)N[C@@H](CCCCN)C(=O)N[C@H](C(=O)N[C@@H](Cc1cn(CCN2CCCc3cc(/C=C/C4=C(Br)C(/C=C/c5cc6c7c(c5)CCCN7CCC6)=[O+][B-](F)(C(F)(F)F)O4)ccc32)nn1)C(=O)N[C@H](C(=O)N[C@@H](CC(C)C)C(=O)N[C@@H](CO)C(=O)N[C@@H](CCCCN)C(=O)N[C@@H](CC(C)C)C(=O)N[C@@H](CCCNC(=N)N)C(=O)N[C@@H](CC(C)C)C(=O)O)[C@@H](C)CC)[C@@H](C)CC (stereo not given in full) |  | IC50 [10]: 2.1 nM; Stability (trypsin (Sus scrofa)): Unstable; remaining at 1 h, 100 µM [11]: 13%; Stability [12]: Unstable; Stability [13]: Unstable
 |  |  |  | CC[C@@H](C)[C@@H](NC(=O)[C@@H](CCCNC(=N)N)NC(=O)[C@@H](CCc1ccccc1)NC(=O)[C@H](NC(=O)[C@@H](CCCCN)NC(=O)[C@H](NC(=O)[C@@H](CCCNC(=N)N)NC(=O)[C@H](NC(=O)[C@@H](Cc1ccc2ccccc2c1)NC(=O)[C@@H](CCCNC(=N)N)NC(=O)[C@@H](CCCCN)NC(=O)[C@H](NC(=O)[C@@H](CCCNC(=N)N)NC(=O)[C@H](N)CC(C)C)C1CCCCC1)[C@H](C)CC)C1CCCCC1)[C@H](C)CC)C(=O)N[C@H](Cc1ccc(O)cc1)C(=O)N[C@H](CCc1ccccc1)C(N)=O |  | inhibition [14]: Active
